In the library only some 2.9% were active in any assay of this set; here they are far more common.
ZTA DNA inh: ZTA (EBV) inhibition in EBNA-1 counter-screen | ZTA-DNA binding, fluorescence polarization | inhibition, % at 11 µM | 320,000 compounds, 0.15% hits; in the data active = inhibition above about 33%
Target sequence (P03206 whole entry, looked up): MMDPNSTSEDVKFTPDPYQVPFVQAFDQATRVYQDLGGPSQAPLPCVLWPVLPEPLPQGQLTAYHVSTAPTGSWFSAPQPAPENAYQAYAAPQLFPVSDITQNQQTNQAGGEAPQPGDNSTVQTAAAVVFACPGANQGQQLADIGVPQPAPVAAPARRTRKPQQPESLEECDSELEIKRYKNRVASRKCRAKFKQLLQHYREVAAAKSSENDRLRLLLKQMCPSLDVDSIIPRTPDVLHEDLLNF
Apaf1 inhib: inhibitors of human Apaf-1 apoptosome, primary screen, biochemical, DEVD-Rh110 fluorescence, uHTS; Apoptotic protease-activating factor 1 (Homo sapiens), O14727; reconstituted apoptosome caspase-3 activity; inhibition, % at 20 µM; 330,000 compounds, 0.71% hits; AID 489030, 2010; active = inhibition of at least 40% at 20 µM;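 also: plate controls were DMSO wells for no effect and DEVD-CHO caspase inhibitor wells for full effect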
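Material: cell-free apoptosome with Apaf-1, procaspase-3 and caspase-9; Buffer or medium: Hepes pH 7.5 with detergent and BSA; Reagent: cytochrome c trigger plus (Z-DEVD)2-Rh110 caspase-3 substrate; Times: compound with Apaf-1, dATP, procaspase-3 30 min, then 50 min reaction, room temperature; Technique: Rh110 fluorescence intensity.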
UBC13 inh: UBC13 polyubiquitin chain formation inhibitors, primary screen, biochemical, TR-FRET, uHTS; 330,000 compounds, 0.47% hits; inhibition, % at 20 µM; AID 485273, 2010; Ubiquitin-conjugating enzyme E2 N (Homo sapiens), P61088; in the data active = inhibition above about 45%, passing the limit was not always enough
Target sequence (P61088 whole entry, looked up): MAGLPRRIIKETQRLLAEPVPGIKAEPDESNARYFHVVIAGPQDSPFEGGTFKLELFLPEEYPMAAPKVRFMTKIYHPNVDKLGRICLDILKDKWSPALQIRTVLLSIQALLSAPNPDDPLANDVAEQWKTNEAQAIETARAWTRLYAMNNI
EBNA-1 inhibitor: EBNA-1 DNA-binding inhibitors, primary screen, biochemical, fluorescence polarization; inhibition, % at 14.8 µM; 300,000 compounds, 0.34% hits; in the data active = inhibition above about 28%
PfM18AAP inh-1: PfM18AAP inhibitors, malaria aminopeptidase, primary screen, biochemical, QFRET, recombinant enzyme; H-Glu-NHMec fluorogenic cleavage; inhibition, % at 7.35 µM; 290,000 compounds, 1.2% hits; AID 1822, 2009;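 active = inhibition above the campaign mean inhibition over all tested compounds plus 3 SD, cut at about 28% in these data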;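 also: 0% = plate median of test compound wells and 100% = 2 mM ZnCl2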
PfG6PD inh: PfG6PD enzyme inhibitors, primary screen, biochemical, fluorescence intensity, uHTS | inhibition, % at 20 µM | glucose-6-phosphate dehydrogenase-6-phosphogluconolactonase (Plasmodium falciparum 3D7) | PfGluPho enzyme, NADPH resazurin-diaphorase fluorescence | 350,000 compounds, 0.78% hits | AID 504690, 2011;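 active = inhibition reaching at least a set limit at 20 µM in the primary screen, cut at about 59% in these data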;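 also: 0% = DMSO wells with substrate and 100% = DMSO wells lacking glucose-6-phosphate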
PfM18AAP inh-2: PfM18AAP inhibitors, malaria aminopeptidase, confirmation, biochemical, QFRET, recombinant enzyme, triplicate; shares compounds with PfM18AAP inh-1; H-Glu-NHMec fluorogenic cleavage; inhibition, % at 7.35 µM; 2,400 compounds, 28% hits;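 active = mean inhibition over replicate wells above the hit cutoff set for the earlier primary screen, cut at about 29% in these data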;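 also: 0% = median of test compound wells and 100% = 2 mM ZnCl2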
CTSL1 counter: cathepsin L1 inhibitors, retest, confirmation, counter-screen for PFM18AAP inhibitor project, biochemical, QFRET, triplicate; purified cathepsin L1, Z-Leu-Arg-MCA fluorescence; 2,400 tested, under 10 active; shares compounds with PfM18AAP inh-1; AID 2178, 2009; inhibition, % at 5.96 µM;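 active = average inhibition across replicates above the hit cutoff set in the earlier primary screen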;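 also: 0% = median of test compound wells and 100% = Z-Phe-Ala-diazomethylketone 1 µM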
Target sequence (P07711 whole entry, looked up): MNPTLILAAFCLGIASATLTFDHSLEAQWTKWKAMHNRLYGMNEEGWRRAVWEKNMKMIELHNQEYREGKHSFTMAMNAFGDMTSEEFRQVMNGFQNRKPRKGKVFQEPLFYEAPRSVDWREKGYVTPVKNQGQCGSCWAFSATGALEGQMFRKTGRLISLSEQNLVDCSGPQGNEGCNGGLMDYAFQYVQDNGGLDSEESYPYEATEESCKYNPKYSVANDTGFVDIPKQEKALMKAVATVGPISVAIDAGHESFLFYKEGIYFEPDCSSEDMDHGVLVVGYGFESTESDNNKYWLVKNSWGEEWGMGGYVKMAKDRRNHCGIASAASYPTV
EBNA-1 inh conf: EBNA-1 DNA-binding inhibitors, retest, confirmation, biochemical, fluorescence polarization, triplicate; Recombinant EBNA-1 DBD, Cy5-DNA fluorescence polarization; shares compounds with EBNA-1 inhibitor; inhibition, % at 14.8 µM; 830 compounds, 35% hits;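 active = mean inhibition across replicates above a set limit taken from the earlier primary screen, cut at about 28% in these data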;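 also: plate controls were EBNA-1 protein with DMSO for no effect and wells lacking EBNA-1 for full effect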
ZTA DNA inh trip: EBV Zta DNA binding inhibitors, counter-screen for EBNA-1 inhibitor project, biochemical, fluorescence polarization, triplicate. 830 tested, under 10 active. shares compounds with EBNA-1 inhibitor. Zta-ZRE DNA binding, Cy5 fluorescence polarization. inhibition, % at 11.1 µM. AID 2328, 2010;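 active = mean inhibition over triplicates above a set limit taken from the primary EBNA-1 screen, cut at about 37% in these data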;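 also: purified full length Zta protein with Cy5 labeled ZRE DNA probe; 0% = Zta with DMSO and 100% = wells lacking Zta protein; inhibitors lower polarization by freeing the labeled DNA probe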
Active calls of the source: *; x = not tested or not shown; ! = not active in a repeat.

SMILES | ZTA DNA inh | Apaf1 inhib | UBC13 inh | EBNA-1 inhibitor | PfM18AAP inh-1 | PfG6PD inh | PfM18AAP inh-2 | CTSL1 counter | others
O=C(O)c1ccc(N2C(=O)CC(SC(=NCc3ccc4c(c3)OCO4)Nc3ccccc3)C2=O)cc1 (stereo unspecified) | 15.1 | 6.4 | -23.0 | -3.3 | -11.3 | -13.6 | x | x
CN(C)C(=S)Nc1ccc2c(c1)OCO2 | 9.4 | 8.6 | -3.0 | 7.5 | 37.6* | 50.0 | 5.0 | 1.4
Cc1ccccc1NC(=O)CSc1nnc(-c2ccco2)c(-c2ccco2)n1 | 9.6 | 32.3 | -6.0 | 2.6 | 13.9 | 33.3 | x | x
N#Cc1c(-c2cccnc2)c2c([nH]c1=S)CCCC2 | -15.8 | 1.6 | 36.9 | -0.2 | 33.2* | 57.9 | 50.8* | -7.2
Cc1ccc(-c2csc(N3CCN(c4cc5c(cc4Cl)nc(C(C)N)n5CCCO)CC3)n2)cc1 (stereo unspecified) | 1.8 | 0.0 | 6.7 | 6.0 | -8.8 | 4.0 | x | x
CCN1C(=O)[C@@H]2[C@@H](c3ccc(SC4CCCCC4)cc3)N3CCC[C@@]3(C(=O)OC)[C@@H]2C1=O | 9.5 | 15.9 | 5.1 | 3.5 | x | 18.4 | x | x
C#CCOCCOCCOCCNc1nc(N2CCN(C(=O)C([C@@H](C)CC)n3cc(C(N)CC(C)C)nn3)CC2)nc(N2CCN(C(=O)[C@H](CCC(=O)O)n3cc(C(N)Cc4ccc(O)cc4)nn3)CC2)n1 (stereo partly specified) | -4.8 | -8.5 | 13.9 | 5.3 | 5.9 | 0.7 | x | x
Cc1nc2oc3c(NCc4ccccn4)ncnc3c2c2c1COC(C)(C)C2 | -5.1 | 5.9 | 2.5 | -1.6 | -0.8 | 22.9 | x | x
COc1cc(/C=C2/C(=O)N(c3ccc(C)c(C)c3)N=C2C)cc([N+](=O)[O-])c1O | -15.1 | 10.1 | -61.0 | 7.9 | 10.1 | -11.9 | x | x
COc1ccc(CNC(=O)c2ccc3c(c2)N(C)CCS3)cc1 | 7.0 | 9.5 | 23.4 | 1.6 | 14.7 | 36.5 | x | x
Cc1nnc(NNS(=O)(=O)c2ccc(Cl)cc2)[nH]c1=O | 1.0 | -11.4 | 0.8 | -7.1 | 72.3* | -5.1 | 60.0* | -8.6
Cc1ccc(NC(=O)Nn2cnnc2)cc1 | x | -2.4 | 0.0 | x | 44.5* | -7.1 | 36.8* | 0.6
COc1ccc(/C(C)=N\Nc2nc(-c3ccccc3)cc(=O)[nH]2)cc1 | 7.7 | 8.7 | -2.4 | 41.7* | 40.4* | -5.4 | -30.5 | 5.5 | EBNA-1 inh conf=19.9;ZTA DNA inh trip=5.1
Cc1ccc(-c2csc(/C(C#N)=C/Nc3ccc4c(c3)OCCO4)n2)cc1 | 2.9 | -8.7 | -2.4 | 7.1 | 2.2 | -2.4 | x | x
CN1/C(=C/C(=O)c2cccs2)Sc2ccccc21 | 16.1 | -3.3 | -16.3 | 4.8 | 49.4* | x | -15.9 | 0.7
CCn1c(SCC(=O)NCCc2ccc(OC)c(OC)c2)nc2c([nH]c3ccccc32)c1=O | x | x | x | x | x | -6.9 | x | x
COC(=O)c1ccc(C(=O)OC)c(=O)[nH]1 | -8.1 | 1.7 | 3.2 | -6.9 | 17.7 | -4.5 | -61.9 | 2.6
O=C(NCc1ccco1)c1ccc(S(=O)(=O)N2CCOCC2)cc1 | 18.8 | 0.7 | 8.4 | 4.3 | 22.5 | 23.1 | x | x
N#CCC(=O)NN=C1CCCCCCCCCCC1 | 1.7 | -12.7 | -10.8 | -1.5 | 53.7* | -11.3 | -21.8 | 2.0
Cc1ccc(N(CC(=O)NC(C)(C)C)C(=O)CS(=O)CC(=O)Nc2ccc(F)cc2)cc1 (stereo unspecified) | -7.1 | 2.8 | -10.5 | 9.3 | -1.4 | 20.9 | x | x
CCN(Cc1ccncc1)Cc1nc(-c2ccc(C(=O)OC)cc2)no1 | 2.3 | 5.9 | -1.2 | 1.2 | 1.4 | -6.2 | x | x
CC(=O)c1c(C)[nH]c(C(=O)NCCc2ccc(Cl)cc2)c1C | -2.5 | -1.6 | 4.6 | 0.8 | 60.6* | 8.9 | -47.4 | -1.2
COc1ccc(S(=O)(=O)N=C2C=C(C)C(=O)C(C)=C2)cc1 | -5.7 | -17.3 | -0.2 | 2.1 | -30.6 | 22.8 | x | x
COc1ccc(-c2oc3ccc(-c4cc(OC)c(OC)c(OC)c4)cc3c2C#Cc2ccccn2)cc1 | x | 13.7 | 12.2 | x | x | 10.8 | x | x
CCOc1ccc(NC(=S)c2ccc3ccccc3n2)cc1 | 2.0 | 16.9 | -18.2 | -2.3 | 40.9* | 47.1 | -30.4 | -4.8
SMILES | ZTA DNA inh | Apaf1 inhib | UBC13 inh | EBNA-1 inhibitor | PfM18AAP inh-1 | PfG6PD inh | PfM18AAP inh-2 | CTSL1 counter | others
Cc1cc(C)n2c(SCC(=O)N(CCC#N)c3ccc4c(c3)OCCO4)nnc2n1 | x | x | x | x | x | 0.4 | x | x
Cc1c(OCC(=O)NCc2ccncc2)ccc2c3c(c(=O)oc12)CCCC3 | 1.5 | 5.3 | 8.2 | -6.8 | 0.3 | -16.7 | x | x
O=C(CSc1nn(-c2ccccc2)c(=S)s1)Nn1cnnc1 | 12.0 | 9.1 | -11.5 | -9.6 | 53.3* | -29.2 | 73.4* | 0.2
CCOc1cc2c(C#N)c(N3CCCC3)nc(N)c2c(N)n1 | -4.5 | 7.0 | -30.7 | 9.2 | x | 5.2 | x | x
CC(C(=O)NCc1ccccc1Cl)n1cc([N+](=O)[O-])cn1 (stereo unspecified) | -19.8 | -11.2 | -8.9 | -10.3 | -2.9 | 24.9 | x | x
CC(=O)Nc1ccc2c(c1)Cc1c(F)cccc1-2 | x | x | x | x | x | -10.2 | x | x
Cc1nc2ccccn2c1-c1csc(Nc2cccc(O)c2)n1 | x | x | x | x | 37.5* | 41.5 | 23.4 | 4.8
Cc1ccc(-n2c(O)c(/C=N/c3ncn[nH]3)c3ccccc3c2=O)cc1 | 4.0 | 4.0 | -4.4 | 7.9 | 37.2* | 5.9 | -15.6 | 6.4
Cc1ccc2[nH]c3c(c2c1)CCc1cn[nH]c1-3 | -5.3 | 20.3 | 9.3 | -0.5 | 33.1* | 40.1 | -20.6 | 4.7
O=[N+]([O-])c1ccc(NNC(=S)Nc2ccccc2)cc1 | -8.1 | 3.3 | -26.9 | -12.5 | 39.3* | 50.5 | 32.5* | -9.1
O=C(NCCCN1CCCC1=O)C(=O)NCC1OCCN1S(=O)(=O)c1cc(F)ccc1F (stereo unspecified) | x | x | x | x | x | 2.7 | x | x
O=C1C=C(NNC(=O)c2cccnc2)CC(c2ccco2)C1 (stereo unspecified) | 8.2 | -18.2 | -3.4 | -5.5 | 35.2* | -1.6 | -28.9 | 9.4
Oc1ccc(CCNc2c3ccccc3nc3ccccc23)cc1O | 1.3 | -3.9 | 0.3 | -0.1 | 74.0* | 45.7 | 64.1* | -1.9
CCOc1cc(N2CCOCC2)c(OCC)cc1NC(=O)CSc1ncn[nH]1 | -20.9 | 5.9 | -4.4 | 0.6 | 48.6* | 4.9 | -13.4 | -3.0

Screens: PubChem BioAssay, several laboratories
